Measurements reported in ChEMBL document CHEMBL1131244, “New alkenyldiarylmethanes with enhanced potencies as anti-HIV agents which act as non-nucleoside reverse transcriptase inhibitors” (J Med Chem, 1998).
Blank lines part the entries; values can stand above or below the compound they belong to.

Legend:
CCRF-CEM [1] = assay: The compound is evaluated for the cytotoxic concentration for the mock-infected CEM cells; format: functional; settings: Homo sapiens
In short: (§1)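 XTT cytoprotection assay in CEM-SS cells infected with HIV-1 RF, with uninfected cultures for cytotoxicity, in presence of fetal calf serum. Data as percent of uninfected drug-free control. EC50 is 50% protection from cytopathicity; CC50 is 50% cell death in uninfected cells; TI = CC50/EC50. Triplicates on each of two sister plates, plate EC50s averaged. Confirmed by supernatant RT and p24.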

CEM-SS [2] = assay: Inhibitory concentration for cytopathicity of HIV-1 RF in CEM-SS cells; NA means there was no observed inhibition of HIV-1 cytopathicity up to the cytotoxic concentration in uninfected cells.; format: functional, cell-based; in short: as §1
[3] = biological target: Human immunodeficiency virus type 1 reverse transcriptase (Human immunodeficiency virus 1, UniProt Q72547); assay: Inhibitory activity against human immunodeficiency virus (HIV) - 1 reverse transcriptase with rCdG as the template primer
In short: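 Reactions stopped with ice-cold 10% trichloroacetate, filtered through GF/C membrane, washed with ethanol, radiolabel counted by Cerenkov counting. AZTTP and nevirapine as positive controls; IC50 reported.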

CCRF-CEM [4] = assay: The compound is evaluated for the activity against 129/cost (costatolide resistant), V108I mutation in reverse transcriptase in CEM-CC cells.; format: functional, cell-based; settings: Homo sapiens, in the assay text read “K103N” for “V108I”
In short: (§2)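 Cytoprotection assay in CEM-CC cells against NNRTI-resistant HIV-1 isolates obtained by in vitro selection or site-directed mutagenesis, using a higher MOI than the original screening assays. EC50 determined; fold resistance relative to wild-type HIV-1 IIIB.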

CCRF-CEM [5] = assay: The compound is evaluated for the activity against 3TC, M184I mutation in reverse transcriptase in CEM-CC cells.; format: functional, cell-based; settings: Homo sapiens
CCRF-CEM [6] = assay: The compound is evaluated for the activity against DPS ( Diphenyl sulfone resistant), Y181C mutation in reverse transcriptase in CEM-CC cells.; format: functional, cell-based; settings: Homo sapiens; in short: as §2
CEM-SS [7] = assay: The compound is evaluated for the activity against HIV-1 NL4-3, 4XAZT (AZT resistant) mutation in reverse transcriptase in CEM-SS cells.; format: functional, cell-based; settings: Homo sapiens
In short: (§3)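 NL4-3-background virus carrying RT mutations, from site-directed mutagenesis or in vitro NNRTI selection, tested in CEM-SS cells. A higher MOI was used than in the primary screening assays. The result is given as EC50 against each mutant or wild-type virus.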

CEM-SS [8] = assay: The compound is evaluated for the activity against HIV-1 NL4-3, 4XAZT/L100I (AZT resistant) mutation in reverse transcriptase in CEM-SS cells.
CEM-SS [9] = assay: The compound is evaluated for the activity against HIV-1 NL4-3, 4XAZT/Y181C (AZT resistant) mutation in reverse transcriptase in CEM-SS cells.
CEM-SS [10] = assay: The compound is evaluated for the activity against HIV-1 NL4-3, A98G mutation in reverse transcriptase in CEM-SS cells.
CEM-SS [11] = assay: The compound is evaluated for the activity against HIV-1 NL4-3, K101E mutation in reverse transcriptase in CEM-SS cells.
CEM-SS [12] = assay: The compound is evaluated for the activity against HIV-1 NL4-3, K103N mutation in reverse transcriptase in CEM-SS cells.
CEM-SS [13] = assay: The compound is evaluated for the activity against HIV-1 NL4-3, L100I mutation in reverse transcriptase in CEM-SS cells.
CEM-SS [14] = assay: The compound is evaluated for the activity against HIV-1 NL4-3, L74V mutation in reverse transcriptase in CEM-SS cells.
CEM-SS [15] = assay: The compound is evaluated for the activity against HIV-1 NL4-3, V106A mutation in reverse transcriptase in CEM-SS cells.
CEM-SS [16] = assay: The compound is evaluated for the activity against HIV-1 NL4-3, V108I mutation in reverse transcriptase in CEM-SS cells.
CEM-SS [17] = assay: The compound is evaluated for the activity against HIV-1 NL4-3, V179D mutation in reverse transcriptase in CEM-SS cells.
CEM-SS [18] = assay: The compound is evaluated for the activity against HIV-1 NL4-3, Y188C mutation in reverse transcriptase in CEM-SS cells.
CEM-SS [19] = assay: The compound is evaluated for the activity against HIV-1 NL4-3, wild - type mutation in reverse transcriptase in CEM-SS cells.; format: functional, cell-based; settings: Homo sapiens; in short: as §3
CEM-SS [20] = assay: The compound is evaluated for the inhibitory activity against HIV-1 IIIB, wild-type laboratory adapted strain in CEM-SS.; format: functional, cell-based; settings: Homo sapiens
In short: (§4)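 XTT cytoprotection assay in CEM-SS cells infected with HIV-1. EC50 is the concentration giving 50% protection from viral cytopathicity, relative to the uninfected drug-free control. Triplicates were averaged on each of two sister plates, and the two plate EC50s were averaged. Results were confirmed by supernatant RT and p24 levels.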

CEM-SS [21] = assay: The compound is evaluated for the inhibitory activity against HIV-1 RF, wild-type laboratory adapted strain in CEM-SS.; format: functional, cell-based; settings: Homo sapiens; in short: as §4
CCRF-CEM [22] = assay: The compound is evaluated for the activity against HEPT ((Hydroxyethoxy) methyl (phenylthio)thymine resistant), P236L mutation in reverse transcriptase in CEM-CC cells.; format: functional, cell-based; settings: Homo sapiens; in short: as §2
CCRF-CEM [23] = assay: The compound is evaluated for the activity against HIV-1 IIIB, wild - type mutation in reverse transcriptase in CEM-CC cells.; format: functional, cell-based; settings: Homo sapiens
In short: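 Resistant-virus panel in CEM-CC cells. Mutant isolates came from in vitro selection under various NNRTIs. More virus (higher MOI) was used than in the primary screening assays. The result is given as EC50 against each RT-mutant or wild-type isolate.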

CCRF-CEM [24] = assay: The compound is evaluated for the activity against OC (Oxathiin carboxanilide resistant), L100I mutation in reverse transcriptase in CEM-CC cells.; format: functional, cell-based; settings: Homo sapiens; in short: as §2
CCRF-CEM [25] = assay: The compound is evaluated for the activity against TSAO/cost (costatolide resistant), K101E mutation in reverse transcriptase in CEM-CC cells.; format: functional, cell-based; settings: Homo sapiens; in short: as §2
CCRF-CEM [26] = assay: The compound is evaluated for the activity against calo ( calanolide resistant), T139I mutation in reverse transcriptase in CEM-CC cells.; format: functional, cell-based; settings: Homo sapiens; in short: as §2
CCRF-CEM [27] = assay: The compound is evaluated for the activity against cost, Y188H mutation in reverse transcriptase in CEM-CC cells.; format: functional, cell-based; settings: Homo sapiens; in short: as §2
CCRF-CEM [28] = assay: The compound is evaluated for the activity against thiazol (thiazolobenzimidazole resistant), T139I mutation in reverse transcriptase in CEM-CC cells.; format: functional, cell-based; settings: Homo sapiens, in the assay text read “V108I” for “T139I”; in short: as §2
[29] = biological target: Human immunodeficiency virus type 1 integrase (Human immunodeficiency virus 1, UniProt Q7ZJM1); assay: The compound is evaluated for the inhibitory against HIV -1 integrase. NI indicates no inhibition at 100 uM conc.
Homo sapiens = species: Homo sapiens; assay: The compound is evaluated for the inhibitory activity against HIV-1 Ba-L, monocyte-tropic in Mono/Mac cells.; format: functional, cell-based
[30] = biological target: Human immunodeficiency virus 1 nucleocapsid (Human immunodeficiency virus 1, UniProt Q76059); assay: Inhibition of HIV-1 Nucleocapsid protein p7 (no inhibition at 25 uM)
[31] = The compound is evaluated for the inhibitory activity against HIV-1, clade A in PBMC cells.; format: functional, cell-based, Homo sapiens
[32] = The compound is evaluated for the inhibitory activity against HIV-1, clade B in PBMC cells.; format: functional, cell-based, Homo sapiens
[33] = The compound is evaluated for the inhibitory activity against HIV-1, clade C in PBMC cells.; format: functional, cell-based, Homo sapiens
[34] = The compound is evaluated for the inhibitory activity against HIV-1, clade D in PBMC cells.; format: functional, cell-based, Homo sapiens
[35] = The compound is evaluated for the inhibitory activity against HIV-1, clade E in PBMC cells.; format: functional, cell-based, Homo sapiens
[36] = The compound is evaluated for the inhibitory activity against HIV-1, clade F in PBMC cells.; format: functional, cell-based, Homo sapiens
[37] = biological target: Human immunodeficiency virus type 1 protease (Human immunodeficiency virus 1, UniProt Q72874); assay: The compound is evaluated for the inhibitory against HIV -1 protease, a 17% inhibition of HIV-1 protease was observed at a concentration of 100 uM
[38] = The compound is evaluated for the inhibitory activity against HIV-1 ROJO, wild-type clinical isolate in PBMC cells.; format: functional, cell-based, Homo sapiens
[39] = The compound is evaluated for the inhibitory activity against HIV-1 TEKI, wild-type clinical isolate in PBMC cells.; format: functional, cell-based, Homo sapiens
CEM-SS [40] = assay: The compound is evaluated for the activity against HIV-1 NL4-3, Y181C mutation in reverse transcriptase in CEM-SS cells.
CEM-SS [41] = assay: Inhibitory concentration for cytopathicity of HIV-1 in CEM-SS cells; format: functional, cell-based; settings: Homo sapiens; in short: as §1
CEM-SS [42] = assay: The compound is evaluated for the therapeutic index, which is the CC50 divided by the EC50.; format: functional; in short: as §1

IC50 [3]: > 100 µM
Compound: COc1c(Cl)cc(C(=CCC(=O)O)c2cc(Cl)c(OC)c(C(=O)O)c2)cc1C(=O)O
CC50 (CCRF-CEM [1]): > 316 µM
EC50 (CEM-SS [2]): Not Active

Compound: CCCCCC1OC1(c1cc(Br)c(OC)c(C(=O)OC)c1)c1cc(Br)c(OC)c(C(=O)OC)c1 (centres undefined)
CC50 (CCRF-CEM [1]): > 100 µM
EC50 (CEM-SS [2]): Not Active
IC50 [3]: 5.6 µM

Compound: CC=C(c1cc(Br)c(OC)c(C(=O)OC)c1)c1cc(Br)c(OC)c(C(=O)OC)c1
CC50 (CCRF-CEM [1]): 10 µM
EC50 (CEM-SS [2]): Not Active
IC50 [3]: 26 µM

Compound: COC(=O)c1cc(C(=CCCCCO)c2cc(Cl)c(OC)c(C(=O)OC)c2)cc(Cl)c1OC
CC50 (CCRF-CEM [1]): 10.2 µM
EC50 (CEM-SS [2]): Not Active

Compound: COC(=O)CCCC=C(c1cc(Cl)c(OC)c(C(=O)OC)c1)c1cc(Cl)c(OC)c(C(=O)OC)c1
EC50 (CCRF-CEM [4]): 10.8 µM
EC50 (CCRF-CEM [5]): 1.08 µM
EC50 (CCRF-CEM [6]): > 50 µM
CC50 (CCRF-CEM [1]): 31.6 µM
EC50 (CEM-SS [7]): 0.9 µM
EC50 (CEM-SS [8]): 0.27 µM
EC50 (CEM-SS [9]): > 50 µM
EC50 (CEM-SS [10]): 0.84 µM
EC50 (CEM-SS [11]): 3.05 µM
EC50 (CEM-SS [12]): > 50 µM
EC50 (CEM-SS [13]): < 0.16 µM
EC50 (CEM-SS [14]): 2.23 µM
EC50 (CEM-SS [15]): 12.7 µM
EC50 (CEM-SS [16]): 12 µM
EC50 (CEM-SS [17]): 50 µM
EC50 (CEM-SS [18]): 10.8 µM
EC50 (CEM-SS [19]): 1.78 µM
EC50 (CEM-SS [20]): 0.16 µM
EC50 (CEM-SS [21]): 0.91 µM
EC50 (CCRF-CEM [22]): 8.08 µM
EC50 (CCRF-CEM [23]): 0.39 µM
EC50 (CCRF-CEM [24]): 0.94 µM
EC50 (CCRF-CEM [25]): 11.9 µM
EC50 (CCRF-CEM [26]): 15 µM
EC50 (CCRF-CEM [27]): > 50 µM
EC50 (CCRF-CEM [28]): > 50 µM
IC50 [29]: No inhibition
EC50 (Homo sapiens): 0.36 µM
IC50 [30]: No inhibition
EC50 [31]: 1.09 µM
EC50 [32]: 0.43 µM
EC50 [33]: 1.04 µM
EC50 [34]: 1.02 µM
EC50 [35]: 0.4 µM
EC50 [36]: 1.7 µM
IC50 [37]: > 100 µM
EC50 [38]: 2.28 µM
EC50 [39]: 2.2 µM
EC50 (CEM-SS [40]): > 50 µM

Compound: CCCCCC=C(c1cc(I)c(OC)c(C(=O)OC)c1)c1cc(I)c(OC)c(C(=O)OC)c1
CC50 (CCRF-CEM [1]): > 316 µM
EC50 (CEM-SS [2]): Not Active
IC50 [3]: 11 µM

Compound: COC(=O)c1cc(C(=CCCN=[N+]=[N-])c2cc(Br)c(OC)c(C(=O)OC)c2)cc(Br)c1OC
CC50 (CCRF-CEM [1]): > 316 µM
EC50 (CEM-SS [41]): 1.1 µM
IC50 [3]: 94 µM
TI (CEM-SS [42]): >278

IC50 [3]: > 100 µM
Compound: COC=C(c1cc(Br)c(OC)c(C(=O)OC)c1)c1cc(Br)c(OC)c(C(=O)OC)c1
CC50 (CCRF-CEM [1]): 22 µM
EC50 (CEM-SS [2]): Not Active

Compound: COC(=O)c1cc(C(=CCCOS(C)(=O)=O)c2cc(Cl)c(OC)c(C(=O)OC)c2)cc(Cl)c1OC
CC50 (CCRF-CEM [1]): 6.9 µM
EC50 (CEM-SS [2]): Not Active
IC50 [3]: 96 µM

IC50 [3]: > 100 µM
Compound: C=C(c1cc(Br)c(OC)c(C(=O)OC)c1)c1cc(Br)c(OC)c(C(=O)OC)c1
CC50 (CCRF-CEM [1]): 316 µM
EC50 (CEM-SS [2]): Not Active

Compound: CCCCCC=C(c1ccc(OC)c(C(=O)OC)c1)c1ccc(OC)c(C(=O)OC)c1
CC50 (CCRF-CEM [1]): 14 µM
EC50 (CEM-SS [2]): Not Active
IC50 [3]: 3.2 µM
